This is a sample that favours compounds with a hit; in the whole collection about 2% have one here.
M1 PAM – human CHRM1 positive allosteric modulation. 360,000 tested, 0.088% active. activation, % at 3 µM. CHO-K1 hM1, Fluo-8 calcium fluorescence, ACh EC20; 0% = ACh EC20, 100% = maximal ACh. AID 588819. P11229; in the data active = activation above about 19%, passing the limit was not always enough
Target sequence (P11229 whole entry, looked up): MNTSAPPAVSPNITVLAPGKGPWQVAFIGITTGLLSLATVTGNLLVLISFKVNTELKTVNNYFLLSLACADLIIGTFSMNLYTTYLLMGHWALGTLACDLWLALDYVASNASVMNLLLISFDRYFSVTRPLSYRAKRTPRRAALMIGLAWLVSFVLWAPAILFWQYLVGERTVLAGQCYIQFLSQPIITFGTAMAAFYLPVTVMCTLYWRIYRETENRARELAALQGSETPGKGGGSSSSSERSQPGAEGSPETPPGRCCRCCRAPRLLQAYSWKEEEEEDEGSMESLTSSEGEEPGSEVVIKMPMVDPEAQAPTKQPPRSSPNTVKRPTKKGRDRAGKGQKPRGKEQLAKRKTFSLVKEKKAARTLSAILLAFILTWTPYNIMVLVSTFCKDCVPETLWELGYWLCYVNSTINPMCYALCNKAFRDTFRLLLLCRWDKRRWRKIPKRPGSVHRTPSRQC
M5 antag – blocks acetylcholine activation of human M5 receptor; P08912; CHO-hM5 cells, Fluo-8 calcium fluorescence, ACh EC80; inhibition, % at 3 µM; 360,000 tested, 0.59% active; AID 624040;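 active = inhibition above a per-plate cutoff, the mean of that plate's test compounds plus 3 SD, cut at about 27% in these data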
CHRM1 agonist – activates human CHRM1 receptor. activation, % at 3 µM. AID 588814. CHO-K1 hM1, Fluo-8 calcium fluorescence, agonist mode; 0% DMSO, 100% acetylcholine EC100. P11229. 360,000 tested, 0.33% active;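 active = activation above the run's mean compound activation plus 3 SD, cut at about 16% in these data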;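 also: peak over basal fluorescence ratio within a 140 s kinetic read after compound addition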
CHRM5 agonist – CHRM5 agonism in calcium assay. AID 624037. activation, % at 3 µM. 360,000 tested, 0.19% active. CHO-K1 hM5 cells, Fluo-8 calcium fluorescence; 0% DMSO wells, 100% maximal acetylcholine response;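 active = activation above the run's mean over test compounds plus 3 SD, cut at about 23% in these data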;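 also: signal is peak over basal fluorescence ratio across the kinetic read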
M1 antag – blocks human M1 muscarinic receptor. P11229. CHO-K1 hM1, Fluo-8 calcium fluorescence, ACh EC80 antagonist. inhibition, % at 3 µM. 360,000 tested, 1.3% active. AID 588852;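 active = percent inhibition above its own plate's cutoff, namely the mean of that plate's compound wells plus 3 SD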;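 also: peak over basal fluorescence ratio during 140 s after agonist addition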
M5 PAM – positive allosteric modulators of human muscarinic M5 receptor | AID 624038 | CHO-K1 hM5, Fluo-8 calcium, ACh EC20 PAM; 0% = ACh EC20, 100% = ACh EC100 | activation, % at 3 µM | 360,000 tested, 0.3% active;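 active = activation above the run cutoff, the mean activation of all test compounds plus 3 SD, cut at about 18% in these data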
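System – CHO-K1 hM5 cells · Compound – 3 µM, single dose · Incubation – compound preincubation 140 s before EC20 acetylcholine addition · Technique – Fluo-8 calcium fluorescence · Measure – Max/basal fluorescence ratio as % of EC20–EC100 ACh window · Benchmarks – low control EC20 acetylcholine (0%), high control EC100 acetylcholine (100%) · Replication – singlicate, one well per test compound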
Each line names hits and unclear results; the compound was inactive in the other large screens; ! = not active in a repeat.

Nc1nc(SCc2cccnc2)c2ncn(C3OC(CO)C(O)C3O)c2n1 (centres undefined)	none
COc1cc(/C=C2\SC(=S)N(Nc3ncc(C(F)(F)F)cc3Cl)C2=O)ccc1O	M1 antag 30
Cc1ccc([C@H]2C[C@@H](O)[C@H](n3cc(C4CC4)nn3)CN2C(=O)C2CCCCC2)cc1	none
CC(=O)c1cccc(NS(=O)(=O)c2ccc(NC(=O)N3CCCCC3)cc2)c1	M1 antag 36
Oc1ccc(N2CCN(Cc3ccc(OCCCN4CCCCC4)cc3)CC2)cc1	none
Nc1sc(-c2ccccc2)cc1C(=O)NCCc1c[nH]c2ccccc12	none (no result: M1 PAM, CHRM1 agonist, M1 antag)
COc1cc(C(=S)N2CCN(C(c3ccccc3)c3ccccc3)CC2)cc(OC)c1O	none
CCOC(=O)c1c(N/C=C(\C#N)c2nc(-c3ccc(OC(C)=O)cc3)cs2)sc2c1CCC2	M5 PAM 22.6
CN(C)c1ccc(/C=N/n2c(-c3ccccc3Br)n[nH]c2=S)cc1	M1 antag 32
CN(C)CCCCOc1ccccc1F	none
COc1ccc(NC(C)=O)cc1S(=O)(=O)N1CCN(Cc2cccs2)CC1	M1 PAM 24.2
OCC[C@@H]1C[C@@H](O)[C@H](O)[C@@]2(CCc3ccccc3CO2)O1	none
S=C(NCCc1ccc(Cl)cc1)Nc1ccc(Cl)cc1Cl	M5 antag 34.9
O=C(O)c1ccc(N/N=C/c2ccc(-c3cccc(Cl)c3)o2)cc1	none
N#Cc1cnn(-c2ccc(F)cc2)c1N	M5 PAM 19
CCCCN1CCc2c(c3ccccc3n2Cc2ccccc2)C1	none
CC(C)C(=O)N1CCC1(C)C(=O)Nc1nc2ccccc2[nH]1 (centres undefined)	none
COc1ccccc1C(=O)Oc1ccc(C(C)(C)C)cc1	M5 PAM 26
COC(=O)C1(CCSC)NC(c2ccc(O)c(OC)c2)C2C(=O)N(c3ccc(C)cc3)C(=O)C21 (centres undefined)	CHRM1 agonist 25
O=C1NC[C@@H](CCCCN2C[C@H](Cc3ccccc3)N(CCc3ccc(O)cc3)C(=O)C2=O)N(CCc2ccccc2)C1=O	none (no result: M1 PAM, CHRM1 agonist, M1 antag)
COc1ccc(OC)c(NC(=O)COC(=O)c2c3c(nc4ccccc24)CCCC3)c1	M1 antag 38
CCCNC(=O)C1(C)CCCN(Cc2ccc3c(c2)OCO3)C1 (centres undefined)	none
COC(=O)c1c(C)[nH]c(C(=O)C(C)OC(=O)c2cc(C)oc2C)c1C (centres undefined)	M1 antag 28
CC(=O)Nc1c(O)nc(SCC(=O)N2CCCCC2)[nH]c1=O	M1 PAM 26.4
S=C(Nc1cc(Cl)cc(Cl)c1)NC1CCN(Cc2ccccc2)CC1	M5 antag 28.4
CCN(CC(=O)Nc1ccc(OC)cc1)C(=O)c1ccc(NS(=O)(=O)c2ccc(C(C)=O)cc2)cc1	none
O=C(c1ccc(OC2CCN(C/C=C/c3ccccc3)CC2)cc1)N1CCCCC1	M1 antag 29.5
Cc1cc(NC(=O)COC(=O)C2CC(=O)N(c3cccc(Cl)c3)C2)no1 (centres undefined)	M1 PAM 30.7
Fc1ccccc1CN1CCCN(C(=S)Nc2cccc(Cl)c2)C1	M5 antag 29, M1 antag 29
Cn1c(-c2ccccc2)cnc1NCc1ccc(F)cc1	none
Cc1ccc(/C(CSc2nccn2-c2ncc(C(F)(F)F)cc2Cl)=N\O)cc1	none
CC(C)c1ccc(NC(=O)CSc2nc(=O)[nH]c3c2CCCC3)cc1	CHRM5 agonist 45
COc1ccc(CN(C)CC2CCCN(CCc3ccc(F)cc3)C2)cc1OC (centres undefined)	none
CN(Cc1ccccc1)C(=O)c1ncn2c1c(=O)[nH]c1cccnc12	none
O=C(NCc1ccccc1)C(c1ccco1)N1CCN(c2ccccc2F)CC1 (centres undefined)	none (no result: M1 PAM, CHRM1 agonist, M1 antag)
CCOC(=O)C1CCCN(Cc2nc(Cc3cccc(F)c3)no2)C1 (centres undefined)	CHRM1 agonist 33
COCc1cc([C@@H]2C[C@H]3CN(c4ccccc4)C(=O)[C@]34CCCN24)ccc1OC	M1 antag 57.4
CCc1ccc(OCCCCN(C)Cc2ccccc2)cc1	M1 antag 33
O=C(NNC(=S)NC(=O)c1ccc(Br)cc1)c1ccc([N+](=O)[O-])cc1	CHRM1 agonist 47
CCc1nc2ccc(C(=O)N3CCN(C(=O)c4ccco4)CC3)cn2c1N(CC)Cc1cccc(Br)c1	none
CCOc1ccc(Nc2nc(N)nc(CSC(=S)N3CCOCC3)n2)cc1	M5 antag 34
NC(=O)C1CCN(c2ncc(C(F)(F)F)cc2Cl)CC1	M1 antag 39.5
CC(Oc1cc(F)ccc1[N+](=O)[O-])C(=O)Nc1ccc(S(=O)(=O)N2CCCC2)cc1 (centres undefined)	M1 antag 72.9
Cc1ccccc1C(=O)NNc1ncnc2c1cnn2C	none
O=C1CN(C(=O)CN2CCN(S(=O)(=O)c3ccccc3F)CC2)c2ccccc2N1	none
O=C1NC[C@@H](CCCCN2C[C@H](Cc3ccc(O)cc3)N(CCC3CCCCC3)C(=O)C2=O)N(CCC2CCCCC2)C1=O	none (no result: M1 PAM, CHRM1 agonist, M1 antag)
NC(=O)COC(=O)CC12CC3CC(CC(C3)C1)C2	none
O=C(CSc1ccc2nnc(-c3ccccc3)n2n1)NCc1ccc2c(c1)OCO2	none
CN1CCCC(OC(=O)c2ccccc2F)C1 (centres undefined)	none
CCC(C)N(CCNC(=O)c1ccc2c(c1)NC(=O)c1ccccc1S2)C1CCCCC1 (centres undefined)	M1 antag 56
COc1ccc([C@H]2N[C@]3(CCCN(Cc4ccc(Br)cc4)C3=O)[C@H]3C(=O)N(C)C(=O)[C@@H]23)cc1	none
CC(C)Oc1cccc(-c2cc(C(=O)N3CCN(c4ncccn4)CC3)c3ccccc3n2)c1	M1 antag 27
COCCN1C(=O)/C(=C/c2ccc(N3CCCC3)cc2C)SC1=S	M1 antag 31
Cc1ccc([C@@H]2C[C@H]3[C@@H](CN2S(=O)(=O)c2ccc(Cl)cc2)C(=O)C[C@@H](c2ccccc2)N3S(=O)(=O)c2ccc(C)cc2)cc1	none
O=C1c2ccccc2C(c2nnnn2-c2ccc3c(c2)OCCO3)N1Cc1cccc(F)c1 (centres undefined)	none (no result: M1 PAM, CHRM1 agonist, M1 antag)
COCCNC(=O)C1CCCN(C(=O)COc2ccc(Cl)cc2Cl)CC1 (centres undefined)	none
Cn1c(-c2ccccc2)cnc1NCc1cc2c(cc1[N+](=O)[O-])OCO2	none
